The results in this text go back to PMC10238246 (Medicinal Chemistry Research, 2023).

The subject of one series is mouse formalin model. Put plainly: mouse formalin model of acute and persistent pain. Type of series: in vivo. The note with it: 200 mg/kg i.p., positive control. Summed up:
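Mouse formalin model: test compounds given s.c. (10, 30, 60 mg/kg) or i.p. (30 mg/kg) to maximise exposure. The positive control was a reference analgesic at 200 mg/kg i.p. Formalin-induced flinches were counted over 65 min. Plasma and brain levels were sampled at study end (~90 min post-dose), and free plasma level was estimated from plasma protein binding.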

A further series deals with mouse rotarod assay. Put plainly: mouse rotarod assay. Type of series: in vivo. The note with it: dose of 200 mg/kg. (In general: The rotarod test checks motor coordination on a turning rod.)

Turning to `NCC1(CC(=O)O)CCCCC1` [Gabapentin], the “efficacy in the formalin model (number of flinches)” value in the series with mouse formalin model is on record as “Efficacy was seen”. Moreover, the behavioral side effects result with mouse rotarod assay was “behavioral side effects (i.e., sedation)”.
